Data taken from article PMC2921709 (ChemMedChem, 2010).
Where two headings read alike, the source gives them in different places.

How the values were obtained:
HT-29 = test: MTT growth inhibition, HT-29 colon adenocarcinoma cells; type: cell-based, human; conditions: read-out: GI50 HT-29
How it was run: (§1)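 Cells seeded at 8 × 10^3 per well in 96-well plates and held 18 h at 37 °C, 5% CO2. Medium then replaced with test compound in complete medium at various concentrations for 72 h continuous exposure. Viability read by MTT. GI50 is the concentration giving 50% proliferation inhibition, from dose–response curves; mean ± SE of ≥3 independent experiments. Media: leukemia lines in RPMI-1640; solid-tumour lines in DMEM with penicillin G 115 U mL−1, streptomycin and 10% FBS.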

ARO = test: MTT growth inhibition, ARO anaplastic thyroid cells; type: cell-based, human; conditions: read-out: GI50 ARO
How it was run: as §1

Hep G2 = test: MTT growth inhibition, HepG2 hepatoma cells; type: cell-based, human; conditions: read-out: GI50 Hep G2
How it was run: as §1

HeLa = test: MTT growth inhibition, HeLa cervix carcinoma cells; type: cell-based, human; conditions: read-out: GI50 HeLa
How it was run: as §1

HL-60 = test: MTT growth inhibition, HL-60 promyelocytic leukemia cells; type: cell-based, human; conditions: read-out: GI50 HL-60
How it was run: as §1

ML2 = test: MTT growth inhibition, ML-2 myeloid leukemia cells; type: cell-based, human; conditions: read-out: GI50 ML2
How it was run: as §1

K562 = test: MTT growth inhibition, K562 chronic myelogenous leukemia cells; type: cell-based, human; conditions: read-out: GI50 K562
How it was run: as §1

IGROV = test: MTT growth inhibition, IGROV ovarian cancer cells; type: cell-based, human; conditions: Homo sapiens, IGROV, 72 h, read-out: GI50 IGROV
How it was run: as §1

MCF-7 = test: MTT growth inhibition, MCF-7 breast adenocarcinoma cells; type: cell-based, human; conditions: Homo sapiens, MCF7, 72 h, read-out: GI50 MCF-7
How it was run: as §1

RS 4;11 = test: MTT growth inhibition, RS 4; type: cell-based, human; conditions: Homo sapiens, RS4-11, 72 h, read-out: GI50 RS 4;11
How it was run: as §1

Jurkat = test: MTT growth inhibition, Jurkat T-leukemia cells; type: cell-based, human; conditions: Homo sapiens, Jurkat, 72 h, read-out: GI50 Jurkat
How it was run: as §1

solid tumor cells = test: MTT growth inhibition, solid tumor cell lines; type: cell-based; conditions: Homo sapiens, 72 h, read-out: GI50, solid tumor cells
How it was run: as §1

leukemia cells = test: MTT growth inhibition, leukemia cell lines; type: cell-based, human; conditions: 72 h
How it was run: as §1

Bovine brain tubulin = test: Inhibition of tubulin polymerization; type: biochemical; conditions: read-out: Tubulin Assembly IC50; tubulin 10 μM; 20 min incubation; ± SD
[1] = test system: Bovine brain tubulin (colchicine site); test: Inhibition of [3H]colchicine binding to tubulin; conditions: tubulin 1 μM, [3H]colchicine 5 μM
Jurkat cells [2] = test: Flow cytometric cell-cycle analysis; type: cell-based, human
How it was run: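 Jurkat cells in exponential growth, 5 × 10^5 per sample, exposed to test compound at various concentrations for 24 h. Cells fixed in ice-cold 70% ethanol, treated with lysis buffer containing RNase A and 0.1% Triton X-100, then stained with PI. DNA content measured by flow cytometry and phases assigned from DNA histograms. Mean ± SEM of two independent experiments.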

Jurkat cells [3] = test: Annexin V-FITC/PI apoptosis assay; type: cell-based, human; conditions: 24 h treatment
How it was run: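 Jurkat cells exposed to test compound at various concentrations for 24 or 48 h, then harvested. Co-labelled with annexin V–FITC and PI and analysed by flow cytometry (excitation 488 nm; emission 525 and 585 nm). Reported as mean percentage of annexin-V-positive cells ± SEM, three independent experiments.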

Jurkat cells [4] = test: Mitochondrial membrane potential; type: cell-based, human; conditions: 0.5 and 0.1 μM, 24 and 48 h
How it was run: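 After treatment, Jurkat cells were pelleted and resuspended in HBSS containing JC-1, then kept 10 min at 37 °C. They were spun again, taken up in HBSS and read by flow cytometry. Polarised mitochondria give red JC-1 aggregates (590 nm); depolarisation gives green monomers (530 nm).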

Jurkat cells [5] = test: Mitochondrial ROS production; type: cell-based, human; conditions: 24 and 48 h
How it was run: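 Jurkat cells treated with test compound for 24 or 48 h, pelleted, then loaded in HBSS with hydroethidine (HE) or H2-DCFDA for 30 min at 37 °C. Cells re-pelleted into HBSS and read by flow cytometry: 488 nm excitation, emission 585 nm (HE) and 530 nm (DCF). Fluorescence intensity given as % of untreated control; mean ± SEM, three independent experiments.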

[6] = test system: caspase-3 in Jurkat cells; test: Caspase-3 activation by flow cytometry; type: cell-based, human; conditions: time- and concentration-dependent
Bcl-2 in Jurkat cells = test: Flow cytometric analysis of Bcl-2 expression; type: cell-based, human; conditions: 24 and 48 h, flow cytometry
How it was run: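 Jurkat cells incubated with test compound for 24 and 48 h, then pelleted and permeabilised with a Fix&Perm kit. Labelled with FITC-conjugated anti-Bcl-2 monoclonal antibody, washed and analysed by flow cytometry. Mean ± SEM of two independent experiments.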

[7] = test system: panel of human tumor cell lines; test: MTT growth inhibition, whole panel of human tumor cell lines; type: cell-based; conditions: 72 h, read-out: GI50, all cell lines tested
How it was run: as §1

[8] = Homo sapiens, Thyroid cell, 72 h

CCn1ccc2c3c(=O)c(-c4ccc(Br)cc4)c[nH]c3ccc21 [Compound 37, 8-(4-Bromophenyl)-3-ethyl-3H-pyrrolo[3,2-f]quinolin-9(6H)-one]
GI50 (HT-29; Homo sapiens, HT-29, 72 h): > 50 µM
GI50 (ARO; [8]): > 50 µM
GI50 (Hep G2; Homo sapiens, HepG2, 72 h): > 50 µM
GI50 (HeLa; Homo sapiens, HeLa, 72 h): > 50 µM
GI50 (HL-60; Homo sapiens, HL-60, 72 h): > 50 µM
GI50 (ML2; Homo sapiens, ML-2, 72 h): > 50 µM
GI50 (K562; Homo sapiens, K562, 72 h): > 50 µM

CCn1cc(C#N)c2c3c(=O)cc(-c4ccccc4)[nH]c3ccc21 [Compound 21, 3-Ethyl-9-oxo-7-phenyl-6,9-dihydro-3H-pyrrolo[3,2-f]quinoline-1-carbonitrile]
GI50 (HT-29; Homo sapiens, HT-29, 72 h): > 50 µM
GI50 (ARO; [8]): > 50 µM
GI50 (Hep G2; Homo sapiens, HepG2, 72 h): > 50 µM
GI50 (IGROV): > 50 µM
GI50 (MCF-7): > 50 µM
GI50 (HeLa; Homo sapiens, HeLa, 72 h): > 50 µM
GI50 (HL-60; Homo sapiens, HL-60, 72 h): 0.21 ± 0.01 µM
GI50 (ML2; Homo sapiens, ML-2, 72 h): 0.55 ± 0.03 µM
GI50 (K562; Homo sapiens, K562, 72 h): 0.46 ± 0.008 µM
GI50 (RS 4;11): 0.13 ± 0.02 µM
GI50 (Jurkat): 0.3 ± 0.01 µM
GI50 (solid tumor cells): > 50 µM
activity in the leukemia lines (concentration level, in words) (leukemia cells; MTT): sub-micromolar

CCn1cc(C)c2c3c(=O)cc(-c4ccccc4)[nH]c3ccc21 [Compound 17, 3-Ethyl-1-methyl-7-phenyl-3H-pyrrolo[3,2-f]quinolin-9(6H)-one]
GI50 (HT-29; Homo sapiens, HT-29, 72 h): > 50 µM
GI50 (ARO; [8]): > 50 µM
GI50 (Hep G2; Homo sapiens, HepG2, 72 h): 5.8 ± 1.1 µM
GI50 (IGROV): > 50 µM
GI50 (MCF-7): > 50 µM
GI50 (HeLa; Homo sapiens, HeLa, 72 h): 4.5 ± 0.8 µM
GI50 (HL-60; Homo sapiens, HL-60, 72 h): 17.5 ± 2.3 µM
GI50 (ML2; Homo sapiens, ML-2, 72 h): 14.4 ± 2.3 µM
GI50 (K562; Homo sapiens, K562, 72 h): 27.3 ± 0.34 µM
GI50 (RS 4;11): 6.5 ± 1 µM
GI50 (Jurkat): 8 ± 1.2 µM

O=c1c(-c2ccccc2)c[nH]c2ccc3c(ccn3CC3CC3)c12 [Compound 35]
GI50 (HT-29; 72 h exposure, MTT, mean ± SE): > 50 µM
GI50 (ARO; 72 h exposure, MTT, mean ± SE): > 50 µM
GI50 (Hep G2; 72 h exposure, MTT, mean ± SE): > 50 µM
GI50 (HeLa; 72 h exposure, MTT, mean ± SE): > 50 µM
GI50 (HL-60; 72 h exposure, MTT, mean ± SE): > 50 µM
GI50 (ML2; 72 h exposure, MTT, mean ± SE): > 50 µM
GI50 (K562; 72 h exposure, MTT, mean ± SE): > 50 µM

COc1cc(Cn2ccc3c4c(=O)cc(-c5ccccc5)[nH]c4ccc32)cc(OC)c1OC [Compound 12, 7-Phenyl-3-(3,4,5-trimethoxybenzyl)-3H-pyrrolo[3,2-f]quinolin-9(6H)-one]
GI50 (HT-29; Homo sapiens, HT-29, 72 h): 0.45 ± 0.1 µM
GI50 (ARO; [8]): 0.58 ± 0.15 µM
GI50 (Hep G2; Homo sapiens, HepG2, 72 h): 0.95 ± 0.15 µM
GI50 (IGROV): 0.85 ± 0.2 µM
GI50 (MCF-7): 1.4 ± 0.5 µM
GI50 (HeLa; Homo sapiens, HeLa, 72 h): 0.4 ± 0.05 µM
GI50 (HL-60; Homo sapiens, HL-60, 72 h): 0.002 ± 0.0001 µM
GI50 (ML2; Homo sapiens, ML-2, 72 h): 0.01 ± 0.002 µM
GI50 (K562; Homo sapiens, K562, 72 h): 0.03 ± 0.007 µM
GI50 (RS 4;11): 0.001 ± 0.0001 µM
GI50 (Jurkat): 0.003 ± 0.0001 µM
IC50 (Bovine brain tubulin): 1.4 ± 0.2 µM
Colchicine Binding Inhibition [%], 5 μM ([1]; compound 5 μM): 30 ± 4%
Colchicine Binding Inhibition [%], 50 μM ([1]; compound 50 μM): 56 ± 2%
GI50 (solid tumor cells): 0.4 to 1.4 µM
GI50 (leukemia cells; Homo sapiens, read-out: GI50, leukemia cells): 0.0005 to 0.01 µM
arrest in G2/M phase (cell population) (Jurkat cells [2]; 24 h, 0.25 μM, control 9.4 %): 65%
effect on cell-cycle progression (G2/M arrest, in words) (Jurkat cells [2]; 24 h treatment): clear G2/M arrest pattern in a concentration-dependent manner
induction of apoptotic (annexin-V-positive) cells, in words (Jurkat cells [3]): remarkable induction of apoptotic cells
percentage of cells with low ΔΨmt (JC-1), in words (Jurkat cells [4]): significant increase in the percentage of cells with low ΔΨmt
ROS production (HE, H2-DCFDA), in words (Jurkat cells [5]): induced the production of ROS relative to control cells
caspase-3 activation, in words [6]: activate caspase-3
Bcl-2 expression, in words (Bcl-2 in Jurkat cells): decrease Bcl-2 expression

CCn1ccc2c3c(=O)c(-c4ccccc4)c[nH]c3ccc21 [Compound 34, 3-Ethyl-8-phenyl-3H-pyrrolo[3,2-f]quinolin-9(6H)-one]
GI50 (HT-29; Homo sapiens, HT-29, 72 h): > 50 µM
GI50 (ARO; [8]): > 50 µM
GI50 (Hep G2; Homo sapiens, HepG2, 72 h): > 50 µM
GI50 (HeLa; Homo sapiens, HeLa, 72 h): > 50 µM
GI50 (HL-60; Homo sapiens, HL-60, 72 h): > 50 µM
GI50 (ML2; Homo sapiens, ML-2, 72 h): > 50 µM
GI50 (K562; Homo sapiens, K562, 72 h): > 50 µM
GI50 [7]: > 50 µM
